Screening results as filed in PubChem.
The list is not random: actives were taken first. Their share in the collection is about 1%.
UPR XBP1 act: adaptive UPR (XBP1) activation; CHO-XBP1 luciferase reporter, IRE1-XBP1 UPR activation, luminescence; percent of tunicamycin response, DMSO as zero; 330,000 compounds, 0.33% hits; activation, % at 20 µM; AID 463104;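 active means versus positive control, 20 µM dose yields 30% or more activation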
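Material: CHO-XBP1 cells stably carrying IRE1-XBP1-driven luciferase reporter | Medium: F12 with 10% serum | Compound dosing: 20 µM single concentration, DMSO 1% | Incubation: Overnight seeding at 37 °C, 6 h compound treatment at 37 °C | Detection: Steady-Glo luminescence read | Read-out basis: % activation of reporter signal versus tunicamycin and DMSO controls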
T cell modulator: T cell immune modulators affecting CD8 T cell-vesicle binding. 2C CD8+ T cell-vesicle binding, flow cytometry; stronger effect = lower value. response (vesicle binding), % at 7 µM. 330,000 compounds, 0.068% hits;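 active means response, share of CD8 T cells binding vesicles, and their 90th percentile fluorescence all below set limits, cut at about 80% in these data, passing the limit was not always enough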;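 further: values below 100% mean blocked vesicle binding to the CD8+ T cells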
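incubation = binding step 1.5 h, 37 °C, antibody labelling 20 min, ice | test system = 2C mouse CD8+ T cells | read-out basis = percent CD8+ FL2 mean versus row control | controls = Peptide-free naked vesicles (low) and QL9 vesicles with 0.7% DMSO vehicle (high) | detection = flow cytometry of vesicle-bound cells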
B2AR ag: activates human beta-2 adrenergic receptor causing internalization | P07550 | Am2.2-beta2AR cells, FAP receptor internalization, flow cytometry | response, % (test concentration not listed) | 340,000 compounds, 0.43% hits;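 active means response above a set limit, near 3 SD of response in nonfluorescent compounds, cut at about 42% in these data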
Target sequence (P07550 whole entry, looked up): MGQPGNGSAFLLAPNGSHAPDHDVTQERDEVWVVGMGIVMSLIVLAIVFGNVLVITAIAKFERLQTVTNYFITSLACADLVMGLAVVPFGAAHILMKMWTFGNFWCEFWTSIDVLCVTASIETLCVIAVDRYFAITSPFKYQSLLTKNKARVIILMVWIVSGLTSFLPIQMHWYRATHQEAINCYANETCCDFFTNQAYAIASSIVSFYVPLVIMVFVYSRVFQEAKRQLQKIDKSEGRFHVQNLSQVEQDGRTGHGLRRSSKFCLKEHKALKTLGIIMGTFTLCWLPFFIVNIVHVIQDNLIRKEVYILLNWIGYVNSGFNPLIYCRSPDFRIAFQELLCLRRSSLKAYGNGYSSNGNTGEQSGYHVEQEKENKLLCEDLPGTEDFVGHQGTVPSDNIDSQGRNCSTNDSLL
UPR CHOP act: activators of apoptotic arm of unfolded protein response (CHOP) | CHO-CHOP luciferase reporter, UPR activation, luminescence; percent of tunicamycin response over DMSO baseline | activation, % at 10 µM | 330,000 compounds, 0.34% hits;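 active means at 10 µM dose, activation of 40% or more, normalized to positive control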
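Test system: CHO CHOP reporter cells. Input: 500 CHO-CHOP cells per well. Medium: F12 with 10% FBS. Technique: luciferase luminescence. Measure: percent activation relative to tunicamycin control. Dosing: 10 µM compound, 0.5% DMSO. Timing: 16-18 h cell attachment, then 6 h compound exposure, 37 °C.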
B2AR ag CP1: human beta-2 adrenergic receptor agonism, cherry pick; shares compounds with B2AR ag; Am2.2-beta2AR cells, FAP surface receptor, flow cytometry; stronger effect = lower value; percent response (surface receptor), % at 10 µM; 1,100 compounds, 25% hits; AID 540358;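 active means surface receptor percent response at or below 58%, roughly 3 SD from nonfluorescent compounds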
FAP fluor counter: flagged in Am2.2 fluorescence counterscreen for beta-2AR agonists; Am2.2 cells, FAP fluorogen flow cytometry; stronger effect = lower value; 1,100 tested, under 10 active; AID 588765; calls only at 10 µM; shares compounds with B2AR ag;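 active means percent response below a set limit in fluorescence channel 1 and below 50% in channel 8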
Numbers stand for hits; – = inactive; · = not tested or not shown; + = active, no number; ! = not active in a repeat.

SMILES	UPR XBP1 act	T cell modulator	B2AR ag	UPR CHOP act	B2AR ag CP1	FAP fluor counter
Oc1ccc(NCc2ccccc2OCc2ccccc2)cc1	–	–	–	–	–	–
CC1C/C(=N/NC(=O)c2ccc(CSc3nc4ccccc4[nH]3)cc2)CC(C)(C)C1 (stereo unspecified)	–	–	–	–	·	·
CCC(=O)NC(c1cccs1)c1ccc2cccnc2c1O (stereo unspecified)	–	–	–	–	–	–
COc1ccc(-c2sc3cc4c(cc3c2C#Cc2cncn2C)OCO4)cc1	–	–	56.4	–	–	–
COc1ccc(-n2c(SCC(N)=O)nnc2-c2ccc(NS(=O)(=O)c3ccc(C)cc3)cc2)cc1	–	–	55.4	–	–	–
COC(=O)c1ccccc1NC(=O)Cn1nnc(-c2ccc(OC)cc2)n1	–	–	–	–	–	–
O=C(COc1ccc(S(=O)(=O)N2CCOCC2)cc1)Nc1ccc2c(c1)OCCO2	–	–	–	–	–	–
CCCOc1ccc(-c2c(=O)n(OCc3ccc([N+](=O)[O-])cc3)c3ccccc3[n+]2[O-])cc1	–	–	–	–	·	·
CCn1nnc(NC(=S)NC(=O)c2ccc(-c3cccc(Cl)c3)o2)n1	–	–	–	–	–	–
Cc1cccc(NC(=O)c2cc(-c3cccnc3)nc3c(C)cccc23)n1	–	–	75.1	–	–	–
O=C(Nc1csc([N+](=O)[O-])c1)Nc1ccccc1Cl	–	–	–	–	·	·
CC(Oc1ccc(Cl)cc1Cl)c1nc(-c2ccc(NC(=O)c3ccccn3)cc2)no1 (stereo unspecified)	–	–	82.3	–	9.7	–
CCn1nc(NS(=O)(=O)c2ccc(F)cc2)c2cc3cccc(C)c3nc21	–	–	–	–	–	–
COc1ccc(CC(=O)Nc2ccc(-c3cn4ccccc4n3)cc2)cc1	–	–	92.5	–	19.0	–
COc1cc(CNCCc2c[nH]c3ccccc23)ccc1OCc1ccc(F)cc1	–	–	72.3	–	55.6	–
C/C(=N\NC(=O)C(c1ccccc1)c1ccccc1)c1ccc(O)cc1	–	–	–	–	·	·
O=[N+]([O-])c1cccc(-c2nc(-c3ccccc3)c(-c3cccs3)[nH]2)c1	–	–	50.5	–	–	–
N=c1n(CC(=O)c2ccc(Br)cc2)c2ccccc2n1Cc1ccccc1	–	–	73.9	–	33.4	–
O=C(c1ccc(S(=O)(=O)N2CCOCC2)cc1)N(c1cccc(Cl)c1)C1C=CS(=O)(=O)C1 (stereo unspecified)	–	–	–	–	·	·
Cc1ccc(C(=O)Nc2cccc(C(F)(F)F)c2)cc1NC(=O)c1csc(-c2ccncc2)n1	–	–	90.6	–	36.3!	+!
Cc1sc2ncnc(NCC3(N4CCOCC4)CCCCC3)c2c1C	–	–	–	–	·	·
Cc1ccc(NC(=O)CN(C)C(=O)Cn2nnc(-c3ccccc3C)n2)cc1	–	–	–	–	·	·
Cc1ccc(/C(=N/Nc2ncnc3ccccc23)C(=O)O)cc1	–	–	–	–	–	–
COc1ccccc1/C=C/C(=O)c1cc(Br)ccc1OC(=O)c1ccco1	–	–	–	–	·	·
CN(C(=O)c1ccc(NC(=O)Cc2ccc(NC(=O)C3CCN(C(=O)C4CCCC4)CC3)cc2)cc1)C1CC1	–	–	–	–	·	·
SMILES	UPR XBP1 act	T cell modulator	B2AR ag	UPR CHOP act	B2AR ag CP1	FAP fluor counter
O=C(NCCC1=CCCCC1)c1coc(=O)c(Br)c1	–	–	–	–	·	·
O=C(Nc1ccc(Cl)c(Cl)c1)c1ccc(Cl)c(Cl)c1	–	–	–	–	·	·
CC(C)CC(=O)Nc1ccc2c3c(cccc13)CC2	–	–	–	–	·	·
OC(CNCc1ccc(-c2ccccc2)cc1)c1ccccc1 (stereo unspecified)	–	–	–	–	·	·
Cc1nc2ccc(Cl)cc2c(-c2ccccc2Cl)c1CC(=O)O	–	–	45.7	–	–	–
O=C(Nc1ccc2nc(SCc3ccc(Cl)cc3)sc2c1)c1ccccc1C(=O)N1CCOCC1	–	–	107.0	–	17.1	–
CSc1ccc(C(=O)C2CCCN(Cc3cccn3-c3cccnc3)C2)cc1 (stereo unspecified)	–	–	69.5	–	19.4	–
COc1ccc(-c2[nH]c(-c3ccccc3)nc2SCC(=O)Nc2nccs2)cc1	–	–	–	–	·	·
Cc1c(C(=O)N2CCc3ccccc3C2)oc2ccc(S(=O)(=O)N3CCCCCC3)cc12	–	–	47.6	–	–	–
CC1CCC(NC(=O)CCS(=O)(=O)c2ccc3c(c2)CCN3C(=O)C2CC2)CC1 (stereo unspecified)	–	–	104.6	–	18.0	–
Cc1cc(-c2ccccc2)nc(SCC(=O)N2CCCC2)n1	–	–	–	–	–	–
NC(=O)NN=C(C1CC1)C1CC1	·	·	–	·	·	·
CCOc1ccc(NC(=O)COc2ccc(S(=O)(=O)N3CCOCC3)cc2)cc1	–	–	–	–	50.9	–
Cc1ccc(OCC(=O)Nc2ccncc2)c(C)c1	–	–	–	–	·	·
CN(C(=O)c1ccc(NC(=O)Cc2cccc(NC(=O)C3CCN(C(=O)C4CCC4)CC3)c2)cc1)C1CCCC1	–	–	–	–	–	–
O=C(c1cc2c(=O)n3ccccc3nc2s1)N1CCN(Cc2ccc3c(c2)OCO3)CC1	–	–	74.2	–	24.0	–
COc1ccc(CCNC(=O)Cc2cccc(C(F)(F)F)c2)cc1OC	–	–	83.3	–	–	–
Cc1ccc(Nc2ncnc3ccccc23)cc1	–	–	–	–	·	·
COc1ccc(C(C)=O)cc1COc1ccc(Cl)cc1Cl	–	–	49.7	–	56.5	–
NC(=O)c1ccccc1OCc1nnc(-c2ccccc2Br)o1	–	–	–	–	–	–
CC(=O)CC(=O)Nc1ccn(-c2ccccc2)n1	–	–	–	–	·	·
CN(C(=O)c1cccc(NC(=O)Cc2cccc(NC(=O)C3CCN(C(=O)C4CCCC4)CC3)c2)c1)C1CCC1	·	·	–	·	·	·
CN(C(=O)c1ccc(NC(=O)Cc2cccc(NC(=O)C3CCN(C(=O)C4CC4)CC3)c2)cc1)C1CCCC1	–	–	–	–	–	–
O=C(CCS(=O)(=O)c1ccccc1)Nc1nc2c(s1)COc1ccccc1-2	–	–	59.2	–	–	–
Cc1ccc(-c2cc(C(=O)Nc3cc(C)on3)c3ccccc3n2)cc1	–	–	–	–	·	·
SMILES	UPR XBP1 act	T cell modulator	B2AR ag	UPR CHOP act	B2AR ag CP1	FAP fluor counter
CC(=O)Nc1nc(-c2ccc3ccccc3c2)cs1	–	–	–	–	·	·
CC(=O)N1c2ccccc2C(C)(c2ccccc2)CC1(C)C (stereo unspecified)	–	–	54.3	–	44.6	–
Cc1cc(C)n(CC(O)Cn2c(C)c(C)c3ccccc32)n1 (stereo unspecified)	–	–	–	–	·	·
COC(=O)c1ccc(NC(=O)COc2ccc(S(=O)(=O)N3CCCCC3)cc2)cc1	–	–	87.0	–	9.0	–
COc1cc(/C=C/C(=O)OCC(=O)Nc2cc(S(=O)(=O)N3CCCC3)ccc2Cl)cc(OC)c1OC	–	–	–	–	·	·
OC(CNCc1cccc(Br)c1)c1ccccc1 (stereo unspecified)	–	–	–	–	–	–
N=c1n(CC(=O)O)c2ccccc2n1Cc1ccccc1Cl	–	–	–	–	·	·
